This is a sample that favours compounds with a hit; in the whole collection about 1.9% have one here.
Runt-CBFb FRET = inhibitors of RUNX1 Runt–CBFb binding, primary screen, biochemical, FRET, Cerulean-Runt, Venus-CBFb, uHTS; AID 1496, 2009; Cerulean-Runt/Venus-CBFb FRET ratio 530/480, 1 h; Runt-related transcription factor 1 (Homo sapiens) + Core-binding factor subunit beta …; hit rate 0.46% among 220,000; inhibition, % at 20 µM;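 active means inhibition over about 50% at 20 µM in the single-dose screen, limit read from the data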
Target sequence (Q01196 whole entry, looked up): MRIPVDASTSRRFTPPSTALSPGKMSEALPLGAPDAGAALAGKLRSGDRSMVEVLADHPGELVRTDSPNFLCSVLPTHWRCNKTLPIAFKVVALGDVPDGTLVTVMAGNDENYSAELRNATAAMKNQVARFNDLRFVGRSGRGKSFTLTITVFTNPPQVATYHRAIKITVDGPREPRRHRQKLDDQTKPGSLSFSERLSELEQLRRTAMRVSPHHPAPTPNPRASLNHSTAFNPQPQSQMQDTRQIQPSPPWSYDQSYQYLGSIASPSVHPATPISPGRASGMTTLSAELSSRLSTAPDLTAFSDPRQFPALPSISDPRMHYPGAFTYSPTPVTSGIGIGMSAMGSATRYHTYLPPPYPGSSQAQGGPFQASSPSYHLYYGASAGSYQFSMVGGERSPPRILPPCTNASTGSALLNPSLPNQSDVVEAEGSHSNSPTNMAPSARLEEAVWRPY
Target sequence (Q13951 whole entry, looked up): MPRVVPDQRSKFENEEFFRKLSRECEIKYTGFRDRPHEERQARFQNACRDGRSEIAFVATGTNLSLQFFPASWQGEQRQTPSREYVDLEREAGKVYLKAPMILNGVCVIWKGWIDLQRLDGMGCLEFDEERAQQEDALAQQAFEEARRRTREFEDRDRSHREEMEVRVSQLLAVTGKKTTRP
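Reagent – Venus-CBFb binding partner, 100 nM · Assay system – Cerulean-tagged RUNX1 Runt domain (FRET donor) fusion protein · Input – 100 nM per protein · Incubation – two 1 h room-temperature incubations shielded from light · Measured by – FRET fluorescence · Medium – Tris buffer pH 7.5 with salts and BSA · Benchmarks – unlabeled CBFb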
Tb hexokinase = Trypanosoma brucei hexokinase 1 inhibitors, primary screen, biochemical, G6PDH-coupled NADH absorbance, MLSCN library. hexokinase 1 [Trypanosoma brucei]. recombinant TbHK1, G6PDH-coupled NADH A340. inhibition, % at 10 µM. hit rate 0.11% among 220,000. AID 1430, 2008;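 active means inhibition of 50% or more in the single-dose primary screen; inactive means inhibition below 50%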
Hck-Nef inh = inhibitors of Nef-activated human Hck kinase, primary screen, biochemical, Z-Lyte FRET, 384-well, Hck-YEEI; Tyrosine-protein kinase HCK (Homo sapiens), P08631; Recombinant Hck-YEEI plus Nef, Z-Lyte FRET kinase assay; AID 463187, 2010; inhibition, % at 20 µM; hit rate 0.68% among 220,000;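 active means Hck-Nef kinase inhibition above about 50%, limit read from the data; inactive means inhibition below that limit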
Runt-SMMHC FRET = inhibitors of RUNX1 Runt–CBFb-SMMHC binding, primary screen, biochemical, FRET, Cerulean-Runt, Venus-CBFb-SMMHC, uHTS; Runt-related transcription factor 1 (Homo sapiens) + Core-binding factor subunit beta …; inhibition, % at 20 µM; Cerulean-Runt/Venus-CBFb-SMMHC FRET ratio 530/480, 1 h; hit rate 0.74% among 220,000;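 active means mean inhibition across duplicate retests at 20 µM reaching about 50%, limit read from the data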;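 further: inhibitors lower the FRET ratio by blocking Runt binding to CBFb-SMMHC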
RanGTP-Impb inh = inhibitors of RanGTP-importin-beta interaction, primary screen, biochemical, FRET, CFP-Ran, YFP-importin-beta, homogeneous; Ran GTPase (GTP-bound) - importin-beta complex; AID 2216, 2009; hit rate 1.1% among 300,000; cell-free CFP-Ran/YFP-importin-beta FRET ratio; inhibition, % (concentration not given with the values);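 active means more than half of the replicate wells show a fall in the fluorescence ratio signal beyond about 16%, limit read from the data, passing the limit was not always enough; inconclusive means exactly half of the replicate wells pass the set limit; inactive means fewer than half of replicates pass the limit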
Of the large screens only hits and unclear results are named; the others gave an inactive call.

Cc1ccc2c3c(cccc13)-c1ccccc1C2=O	Runt-SMMHC FRET 63, RanGTP-Impb inh 64
COc1ccc(C2CC(c3ccc(Cl)cc3Cl)n3nc(N)nc3N2)cc1 (centres undefined)	none (no result: Runt-CBFb FRET)
CCc1c(C)c(C#N)c2nc3ccccc3n2c1NCC1CCCO1 (centres undefined)	Runt-SMMHC FRET 65
O=C(NC1CCCCC1)C(=S)N1CCCC1	none
Cc1cc(NC(=O)CSCC(=O)N2CCN(c3cccc(C(F)(F)F)c3)CC2)no1	none (no result: Runt-CBFb FRET, Tb hexokinase, Hck-Nef inh, Runt-SMMHC FRET)
CCC(C)CNC(=O)c1cccc(OC2CCN(CC(C)(C)C)CC2)c1 (centres undefined)	none (no result: Runt-CBFb FRET, Tb hexokinase, Hck-Nef inh, Runt-SMMHC FRET)
CCc1c(C)c(C#N)c2nc3ccccc3n2c1NCc1ccccn1	Runt-SMMHC FRET 65
c1ccc2[nH]c(SCc3cn4ccccc4n3)nc2c1	RanGTP-Impb inh inconclusive
CN(C(=O)Cc1c(C(=O)O)n(C)c2ccccc12)c1ccc(F)cc1	none
Cc1cc(C)c(C#N)c(SC(F)F)n1	RanGTP-Impb inh 98
CCN(CC)c1ccc2c(C)c(CO)c(=O)oc2c1	Hck-Nef inh active, Runt-SMMHC FRET 85.9, RanGTP-Impb inh 131.5
COc1ccccc1C(=O)NCC(=O)OCC(=O)N(CC(C)C)c1c(N)n(Cc2ccccc2)c(=O)[nH]c1=O	none (no result: Runt-CBFb FRET, Tb hexokinase, Hck-Nef inh, Runt-SMMHC FRET)
CCOC(=O)c1cc(-c2ccc(F)cc2)n(CC(=O)NCc2cccnc2)c1C	none
CCCCCCc1cc2cc(S(=O)(=O)c3ccc(Cl)cc3)c(=O)oc2cc1O	Hck-Nef inh 110, Runt-SMMHC FRET 81, RanGTP-Impb inh 166
CN1/C(=C\C(=O)c2cccc(S(=O)(=O)N3CCCCC3)c2)C(C)(C)c2ccccc21	RanGTP-Impb inh 21
CCC(=O)/C=C1/Sc2ccc(OC)cc2N1CC	none (no result: Runt-CBFb FRET)
Cc1cc(C)c(C#N)c(SCc2ccccc2)n1	none
O=C(O)[C@H]1CCCC[C@H]1C(=O)Nc1ccc(S(=O)(=O)N2CCOCC2)cc1	RanGTP-Impb inh 17 (no result: Runt-CBFb FRET, Tb hexokinase, Hck-Nef inh, Runt-SMMHC FRET)
CN1c2ccccc2C(O)=C(C(=S)Nc2ccccc2)S1(=O)=O	none
Cc1cccn2c(=O)c3cc(S(=O)(=O)c4ccccc4)c(=N)n(CC4CCCO4)c3nc12 (centres undefined)	Runt-SMMHC FRET 81.0, RanGTP-Impb inh 158.1
Cc1cccn2c(=O)c3cc(C#N)c(=O)n(Cc4cccnc4)c3nc12	Runt-CBFb FRET 79.2 (no result: Tb hexokinase, Hck-Nef inh, RanGTP-Impb inh)
Cc1ccc(N(CC(=O)NCc2ccccn2)S(=O)(=O)c2ccccc2)cc1C	none (no result: Runt-CBFb FRET, Tb hexokinase, Hck-Nef inh, Runt-SMMHC FRET)
N#Cc1cc2c(=O)n3ccccc3nc2n(Cc2cccnc2)c1=O	RanGTP-Impb inh 74.3 (no result: Runt-CBFb FRET, Tb hexokinase, Hck-Nef inh, Runt-SMMHC FRET)
Cc1ccc(-c2onc3ccc(C=O)cc23)cc1	RanGTP-Impb inh 23
CCCCC[C@H](O)/C=C/[C@H]1C=CC(=O)[C@@H]1C/C=C\CCCC(=O)O	Hck-Nef inh 57 (no result: RanGTP-Impb inh)
O=C(CN1C(=O)COc2ccccc21)NCCCN1CCCCC1	none (no result: Runt-CBFb FRET, Tb hexokinase, Hck-Nef inh, Runt-SMMHC FRET)
C[C@@H](NC(=O)c1cc2c([nH]c3ccccc32)c(-c2ccccc2)n1)C(=O)O	none (no result: Runt-CBFb FRET, Tb hexokinase, Hck-Nef inh, Runt-SMMHC FRET)
CC12CC3(C)CC(C)(C1)CC(C(=O)NCc1ccccn1)(C2)C3	RanGTP-Impb inh 34
CCCCC(=O)Nc1cc(Cl)ccc1C(=O)O	none
CCOC(=O)CNS(=O)(=O)c1ccc2c3c(cccc13)C(=O)N2CC	Runt-SMMHC FRET 86, RanGTP-Impb inh 21
C=CCOC(=O)C1=C(C)NC(=S)C(C#N)(CC=C)C1c1ccccc1Cl (centres undefined)	none
N#Cc1cccc(NC(=O)CN2CCN(Cc3ccccc3)CC2)c1	none (no result: Runt-CBFb FRET, Tb hexokinase, Hck-Nef inh, Runt-SMMHC FRET)
CC1CCC(C(C)C)C2=C1C(C#N)(C#N)C(C#N)(C#N)C(c1ccccc1)N2 (centres undefined)	none
COc1cc([N+](=O)[O-])cc(/C=N/NC(=O)C(C)Nc2cccc(C)c2)c1O (centres undefined)	RanGTP-Impb inh inconclusive
CCN1C(=O)c2cccc3c(S(=O)(=O)NCc4ccccn4)ccc1c23	RanGTP-Impb inh 23
COC(=O)C1=CN(CCCN2CCCC2=O)C=C(C(=O)OC)C1c1ccccc1C(F)(F)F	Hck-Nef inh 85.5, RanGTP-Impb inh 115.8
CCc1c(C)c(C#N)c2nc3ccccc3n2c1Cl	RanGTP-Impb inh 21
O=C(CCNS(=O)(=O)c1cccc2nsnc12)NCc1ccccc1	none (no result: Runt-CBFb FRET, Tb hexokinase, Hck-Nef inh, Runt-SMMHC FRET)
Cc1cc(C)n(C(C)CC(=O)Nc2ccc3c(c2)OCO3)n1 (centres undefined)	none (no result: Runt-CBFb FRET, Tb hexokinase, Hck-Nef inh, Runt-SMMHC FRET)
O=C(CN1CCCC1=O)NC1C2CC3CC(C2)CC1C3 (centres undefined)	none
COCCN(C(=O)CSCc1ccccc1)c1c(N)n(Cc2ccccc2)c(=O)[nH]c1=O	none (no result: Runt-CBFb FRET, Tb hexokinase, Hck-Nef inh, Runt-SMMHC FRET)
Cc1ccc(C)c(N2CCN(S(=O)(=O)c3ccc4c(c3)CCC(=O)N4)CC2)c1	Runt-CBFb FRET 104
O=C1OCc2cccc([N+](=O)[O-])c21	none
COCCCn1c(C(=O)N2CCOCC2)cc2c(=O)n3ccccc3nc21	none (no result: Runt-CBFb FRET, Tb hexokinase, Hck-Nef inh, Runt-SMMHC FRET)

Assay outcomes: PubChem, several laboratories
